Results reported in article PMC4787808 (Nucleic Acids Research, 2015).
“Also recorded” adds a separate entry of the source.

Columns and labels:
[1] = system: intracellular L. donovani amastigotes; assay: Inhibition of L. donovani amastigotes in infected THP-1 macrophages; format: cell-based, Leishmania donovani; details: 1 μM, positive control
Outline: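 THP-1 cells were differentiated with 25 ng/ml PMA for 24 h at 37°C, then infected with stationary-phase luciferase-expressing L. donovani promastigotes (5:1 parasite:macrophage) for 24 h and washed free of external parasites. Infected macrophages were trypsinised, checked by Giemsa stain and plated in triplicate (5 × 10^5 cells/ml). Compounds in medium with 1% DMSO were added for 48 h; lysates were read by Bright-Glo luminescence. Medium ± DMSO served as 0% inhibition; amphotericin B 1 μM was the positive control on each plate.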

[2] = system: L. tarentolae S30 translation (leishmanial ribosomes); assay: Cell-free inhibition of translation, L. tarentolae LEXSY system; format: biochemical, Leishmania tarentolae; details: relative to PAR
Outline: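 Leishmania tarentolae cell-free LEXSY translation system driven by a pLEXSY-in-vitro2 vector encoding EGFP. Reactions with varied aminoglycoside concentrations ran 120 min at 26°C, and GFP fluorescence was read directly (ex 488, em 507 nm). Each curve used at least six concentrations. IC50 values came from concentration-response fits of at least three independent repeats.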

[3] = system: auditory outer hair cells (organ of Corti explants); assay: Toxicity assay in cochlear explants; format: cell-based, CBA/J mice
Outline: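 Organ of Corti explants from postnatal day 2–3 CBA/J mice were kept in serum-free medium with supplement, BSA, glutamine and glucose, and pre-incubated about 48 h. They were then exposed to drug for 72 h, fixed in 4% PFA, permeabilised and stained with rhodamine phalloidin. Hair cells were counted apex to base under 50x oil and compared with a cytocochleogram database. Loss was reported as percent averaged over the whole explant length.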

[4] = system: Leishmania; details: cited from earlier work

C[C@@H]1[C@H](O)[C@@H](C)/C=C/C=C/C=C/C=C/C=C/C=C/C=C/[C@H](O[C@@H]2O[C@H](C)[C@@H](O)[C@H](N)[C@@H]2O)C[C@@H]2O[C@](O)(C[C@@H](O)C[C@@H](O)[C@H](O)CC[C@@H](O)C[C@@H](O)CC(=O)O[C@H]1C)C[C@H](O)[C@H]2C(=O)O [Amphotericin B]
decrease in intracellular amastigotes [1]: > 90%

CN[C@@H]1[C@@H](O)[C@@H](O[C@@H]2[C@@H](O)[C@H](O[C@H]3O[C@H]([C@@H](C)O)[C@@H](O)[C@H](O)[C@H]3N)[C@@H](N)C[C@H]2N)OC[C@]1(C)O [G418, Geneticin]
times more potent in inhibiting leishmanial ribosomal translation than PAR [2]: 20 times
toxicity to auditory outer hair cells along entire length of explant (in words) ([3]; murine explants, 72 h): high toxicity

CNC(C)C1CCC(N)C(OC2C(N)CC(N)C(OC3OCC(C)(O)C(NC)C3O)C2O)O1 (centres unmarked) [Gentamicin]
anti-leishmanial activity (in words) [4]: lack an anti-leishmanial activity

NC[C@@H]1O[C@H](O[C@H]2[C@@H](O)[C@H](O[C@@H]3[C@@H](O)[C@H](N)C[C@H](N)[C@H]3O[C@H]3O[C@H](CO)[C@@H](O)[C@H](O)[C@H]3N)O[C@@H]2CO)[C@H](N)[C@@H](O)[C@@H]1O [PAR, Paromomycin]
outer hair cell pathology, basal turn of explant ([3]; 10 μM, 72 h): intact
outer hair cell pathology, basal turn of explant ([3]; 22 μM, 72 h): significant loss of OHC; also recorded: partial destruction of outer hair cells
outer hair cell pathology, basal turn of explant ([3]; 33 μM, 72 h): complete destruction; also recorded: complete elimination of basal-turn outer hair cells
IC Coch50 (outer hair cell loss in cochlear explants) ([3]; murine explants, 72 h exposure): 30 µM
